{"source": "ChEMBL document CHEMBL2311521", "about": "“Design, synthesis, characterization and biological evaluation of novel pyrazole integrated benzophenones” (2013)", "key": {"[1]": {"test_system": "Radical scavenging activity", "test": "Antioxidant activity of the compound assessed as DPPH radical scavenging activity at 100 uM after 20 mins", "assay_type": "functional", "outline": "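Sample solution (0.1 mM) was mixed with an equal volume of 0.1 mM DPPH in ethanol. After 20 min at room temperature, DPPH reduction was read as absorbance at 517 nm.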"}, "[2]": {"test_system": "Rattus norvegicus", "test": "Antiinflammatory activity in rat assessed as inhibition of carrageenan-induced hind paw edema at 100 mg/kg, po administered 1 hr before carrageenan-challenge measured after 1 hr", "assay_type": "functional", "outline": "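Rats (n = 6 per group) were dosed orally, with the vehicle group given 1% w/v gum acacia at 10 ml/kg p.o. One hour after dosing, 0.1 ml of 1% w/v carrageenan was injected subplantar into the hind paw. Paw volume was measured by plethysmometer volume displacement, immersing the paw to the lateral malleolus, at 1, 3 and 6 h after carrageenan.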"}, "[3]": {"target": "T1, Prostaglandin G/H synthase 1 (Ovis aries) (UniProt P05979)", "T1 sequence (whole entry)": "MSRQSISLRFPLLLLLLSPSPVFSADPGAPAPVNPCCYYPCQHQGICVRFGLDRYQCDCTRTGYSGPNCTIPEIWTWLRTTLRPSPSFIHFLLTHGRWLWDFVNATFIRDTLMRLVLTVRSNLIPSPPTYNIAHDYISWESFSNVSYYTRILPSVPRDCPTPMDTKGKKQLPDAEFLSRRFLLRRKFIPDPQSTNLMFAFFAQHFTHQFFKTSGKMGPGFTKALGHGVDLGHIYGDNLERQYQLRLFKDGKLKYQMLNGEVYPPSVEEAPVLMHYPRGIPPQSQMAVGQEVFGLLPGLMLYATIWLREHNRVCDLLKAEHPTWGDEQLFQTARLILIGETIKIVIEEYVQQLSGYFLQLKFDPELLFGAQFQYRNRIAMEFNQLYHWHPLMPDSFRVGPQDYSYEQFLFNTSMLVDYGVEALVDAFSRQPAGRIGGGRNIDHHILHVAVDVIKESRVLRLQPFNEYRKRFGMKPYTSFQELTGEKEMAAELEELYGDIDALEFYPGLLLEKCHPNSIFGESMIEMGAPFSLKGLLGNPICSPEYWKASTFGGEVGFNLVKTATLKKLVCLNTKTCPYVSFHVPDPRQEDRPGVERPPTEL", "test": "Inhibition of ovine COX1 peroxidase activity assessed as appearance of oxidized N,N,N,N'-tetramethyl-p-phenylenediamine by colorimetric analysis relative to control", "design": "concentration or dose not given beside the values", "conditions": "concentration not given here", "outline": "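Colorimetric ovine COX inhibitor screening kit: assay buffer, heme, COX-1 enzyme and sample (0.1 mM), with peroxidase activity read by absorbance at 590 nm. Percent inhibition = (1 − T/C) × 100, where C is the uninhibited well. Determinations were run in duplicate.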"}, "[4]": {"test_system": "Rattus norvegicus", "test": "Antiinflammatory activity in rat assessed as inhibition of carrageenan-induced hind paw edema at 100 mg/kg, po administered 1 hr before carrageenan-challenge measured after 6 hrs"}, "[5]": {"test_system": "Rattus norvegicus", "test": "Antiinflammatory activity in rat assessed as inhibition of carrageenan-induced hind paw edema at 100 mg/kg, po administered 1 hr before carrageenan-challenge measured after 3 hrs"}, "[6]": {"test": "Antioxidant activity assessed as superoxide radical scavenging activity at 100 uM after 5 mins by NBT reduction assay", "assay_type": "functional", "outline": "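Superoxide scavenging by NBT reduction in buffer (100 mM, pH 7.4) with NBT and sample (0.1 mM). The reaction was started by adding PMS, incubated 5 min at room temperature, and read by absorbance at 560 nm.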"}, "[7]": {"test": "Antioxidant activity assessed as hydroxyl radical scavenging activity at 100 uM after 5 mins", "assay_type": "functional"}}, "data": [{"smiles": "COc1cc(OC)c(-c2ccnn2C)c(O)c1C(=O)c1cccc(C(F)(F)F)c1", "values": [{"measurement": "Activity", "setting": "[1]", "value": 28, "unit": "%"}, {"measurement": "Activity", "setting": "[2]", "value": 0.93, "unit": "mL"}, {"measurement": "inhibition", "setting": "[3]", "value": 55.8, "unit": "%"}, {"measurement": "Activity", "setting": "[4]", "value": 1.55, "unit": "mL"}, {"measurement": "Activity", "setting": "[5]", "value": 1.44, "unit": "mL"}]}, {"smiles": "COc1cc(OC)c(-c2ccnn2C)c(O)c1C(=O)c1ccc(Cl)cc1Cl", "values": [{"measurement": "Activity", "setting": "[1]", "value": 26.1, "unit": "%"}, {"measurement": "Activity", "setting": "[2]", "value": 0.59, "unit": "mL"}, {"measurement": "inhibition", "setting": "[3]", "value": 61.7, "unit": "%"}, {"measurement": "Activity", "setting": "[4]", "value": 1.62, "unit": "mL"}, {"measurement": "Activity", "setting": "[5]", "value": 1.22, "unit": "mL"}]}, {"smiles": "COc1cc(OC)c(-c2ccnn2C)c(O)c1C(=O)c1ccc(F)cc1F", "values": [{"measurement": "Activity", "setting": "[1]", "value": 43.6, "unit": "%"}, {"measurement": "Activity", "setting": "[2]", "value": 1.12, "unit": "mL"}, {"measurement": "inhibition", "setting": "[3]", "value": 55.8, "unit": "%"}, {"measurement": "Activity", "setting": "[4]", "value": 1.17, "unit": "mL"}, {"measurement": "Activity", "setting": "[5]", "value": 1.05, "unit": "mL"}]}, {"smiles": "COc1cc(OC)c(-c2ccnn2C)c(O)c1C(=O)c1cccc(F)c1", "values": [{"measurement": "Activity", "setting": "[1]", "value": 34.5, "unit": "%"}, {"measurement": "Activity", "setting": "[2]", "value": 0.92, "unit": "mL"}, {"measurement": "inhibition", "setting": "[3]", "value": 61.7, "unit": "%"}, {"measurement": "Activity", "setting": "[4]", "value": 1.63, "unit": "mL"}, {"measurement": "Activity", "setting": "[5]", "value": 1.2, "unit": "mL"}]}, {"smiles": "COc1cc(OC)c(-c2ccnn2C)c(O)c1C(=O)c1cccc(Br)c1", "values": [{"measurement": "Activity", "setting": "[1]", "value": 40.2, "unit": "%"}, {"measurement": "Activity", "setting": "[2]", "value": 0.92, "unit": "mL"}, {"measurement": "inhibition", "setting": "[3]", "value": 59.1, "unit": "%"}, {"measurement": "Activity", "setting": "[4]", "value": 0.91, "unit": "mL"}, {"measurement": "Activity", "setting": "[5]", "value": 1, "unit": "mL"}]}, {"smiles": "COc1cc(OC)c(-c2ccnn2C)c(O)c1C(=O)c1ccccc1", "values": [{"measurement": "Activity", "setting": "[1]", "value": 36.2, "unit": "%"}, {"measurement": "Activity", "setting": "[2]", "value": 0.81, "unit": "mL"}, {"measurement": "inhibition", "setting": "[3]", "value": 57.5, "unit": "%"}, {"measurement": "Activity", "setting": "[4]", "value": 1.22, "unit": "mL"}, {"measurement": "Activity", "setting": "[5]", "value": 1.11, "unit": "mL"}]}, {"smiles": "COc1cc(OC)c(-c2ccnn2C)c(O)c1C(=O)c1cc(Cl)ccc1Cl", "values": [{"measurement": "Activity", "setting": "[1]", "value": 31.2, "unit": "%"}, {"measurement": "Activity", "setting": "[2]", "value": 1.01, "unit": "mL"}, {"measurement": "inhibition", "setting": "[3]", "value": 52.4, "unit": "%"}, {"measurement": "Activity", "setting": "[4]", "value": 1.11, "unit": "mL"}, {"measurement": "Activity", "setting": "[5]", "value": 1.1, "unit": "mL"}]}, {"smiles": "COc1cc(OC)c(-c2ccnn2C)c(O)c1C(=O)c1ccccc1F", "values": [{"measurement": "Activity", "setting": "[1]", "value": 31.5, "unit": "%"}, {"measurement": "Activity", "setting": "[2]", "value": 1.1, "unit": "mL"}, {"measurement": "inhibition", "setting": "[3]", "value": 58.3, "unit": "%"}, {"measurement": "Activity", "setting": "[4]", "value": 0.96, "unit": "mL"}, {"measurement": "Activity", "setting": "[5]", "value": 1.06, "unit": "mL"}]}, {"smiles": "COc1cc(OC)c(-c2ccnn2C)c(O)c1C(=O)c1cccc(Cl)c1Cl", "values": [{"measurement": "Activity", "setting": "[1]", "value": 29.6, "unit": "%"}, {"measurement": "Activity", "setting": "[2]", "value": 0.9, "unit": "mL"}, {"measurement": "inhibition", "setting": "[3]", "value": 58.3, "unit": "%"}, {"measurement": "Activity", "setting": "[4]", "value": 1.29, "unit": "mL"}, {"measurement": "Activity", "setting": "[5]", "value": 1.39, "unit": "mL"}]}, {"smiles": "COc1ccc2c(c1)c(CC(=O)O)c(C)n2C(=O)c1ccc(Cl)cc1", "note": "[INDOMETHACIN]", "values": [{"measurement": "Activity", "setting": "[2]", "value": 0.86, "unit": "mL"}, {"measurement": "Activity", "setting": "[4]", "value": 0.78, "unit": "mL"}, {"measurement": "Activity", "setting": "[5]", "value": 0.95, "unit": "mL"}]}, {"smiles": "COc1ccc(C(=O)c2c(OC)cc(OC)c(-c3ccnn3C)c2O)cc1", "values": [{"measurement": "Activity", "setting": "[1]", "value": 48.9, "unit": "%"}, {"measurement": "Activity", "setting": "[2]", "value": 0.89, "unit": "mL"}, {"measurement": "inhibition", "setting": "[3]", "value": 61.4, "unit": "%"}, {"measurement": "Activity", "setting": "[4]", "value": 0.99, "unit": "mL"}, {"measurement": "Activity", "setting": "[5]", "value": 0.89, "unit": "mL"}]}, {"smiles": "O=C1O[C@H]([C@@H](O)CO)C(O)=C1O", "values": [{"measurement": "Activity", "setting": "[6]", "value": 78.3, "unit": "%"}, {"measurement": "Activity", "setting": "[1]", "value": 81.5, "unit": "%"}, {"measurement": "Activity", "setting": "[7]", "value": 52, "unit": "%"}]}]}
